Test results: ChEMBL document CHEMBL1165950, “Design and synthesis of new potent anticancer pyrazoles with high FLT3 kinase inhibitory selectivity” (Bioorg Med Chem, 2010)

Experiments:
Format in all cases: functional
LOX IMVI = assay: Cytotoxicity against human LOXIMVI cells assessed as cell growth at 10 uM; conditions: read-out: Activity
Method in brief: (§1)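 NCI-60 screen: cells grown in RPMI 1640 with 5% FBS and 2 mM L-glutamine, plated at 5000–40,000 cells/well according to doubling time, and preincubated 24 h at 37 °C, 5% CO2. The single 10 µM dose (DMSO stock) was added, then incubated 48 h. Cells were TCA-fixed and stained with 0.4% SRB, read at 515 nm, and growth % calculated against time-zero and control plates.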

A549 = assay: Cytotoxicity against human A549 cells assessed as cell growth at 10 uM; conditions: read-out: Activity
Method in brief: (§2)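 Single-dose NCI-60 screen at 10 µM. Cells were grown in RPMI 1640 with 5% FBS and 2 mM L-glutamine, then treated for 48 h at 37 °C. Protein was measured by SRB staining with absorbance at 515 nm. Percentage growth was recorded, and inhibition percentage was calculated as 100 minus growth percentage.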

PC-3 = assay: Cytotoxicity against human PC3 cells assessed as cell growth at 10 uM; conditions: read-out: Activity; method in brief: as §1
NCI-H226 = assay: Cytotoxicity against human NCI-H226 cells assessed as cell growth at 10 uM; conditions: read-out: Activity; method in brief: as §1
HOP-62 = assay: Cytotoxicity against human HOP62 cells assessed as cell growth at 10 uM; conditions: read-out: Activity; method in brief: as §2
UO-31 = assay: Cytotoxicity against human UO31 cells assessed as cell growth at 10 uM; conditions: read-out: Activity; method in brief: as §1
HCC 2998 = assay: Cytotoxicity against human HCC2998 cells assessed as cell growth at 10 uM; conditions: read-out: Activity; method in brief: as §2
HCT-15 = assay: Cytotoxicity against human HCT15 cells assessed as cell growth at 10 uM; conditions: read-out: Activity; method in brief: as §2
SN12C = assay: Cytotoxicity against human SN12C cells assessed as cell growth at 10 uM; conditions: read-out: Activity; method in brief: as §1
UACC-257 = assay: Cytotoxicity against human UACC257 cells assessed as cell growth at 10 uM; conditions: read-out: Activity; method in brief: as §1
K562 = assay: Cytotoxicity against human K562 cells assessed as cell growth at 10 uM; conditions: read-out: Activity; method in brief: as §2
HT-29 = assay: Cytotoxicity against human HT-29 cells assessed as cell growth at 10 uM; conditions: read-out: Activity; method in brief: as §2
SK-MEL-2 = assay: Cytotoxicity against human SK-MEL-2 cells assessed as cell growth at 10 uM; conditions: read-out: Activity; method in brief: as §1
OVCAR-5 = assay: Cytotoxicity against human OVCAR5 cells assessed as cell growth at 10 uM; conditions: read-out: Activity; method in brief: as §1
KM12 = assay: Cytotoxicity against human KM12 cells assessed as cell growth at 10 uM; conditions: read-out: Activity; method in brief: as §1
NCI-H522 = assay: Cytotoxicity against human NCI-H522 cells assessed as cell growth at 10 uM; conditions: read-out: Activity; method in brief: as §1
MOLT-4 = assay: Cytotoxicity against human MOLT4 cells assessed as cell growth at 10 uM; conditions: read-out: Activity; method in brief: as §1
BT-549 = assay: Cytotoxicity against human BT549 cells assessed as cell growth at 10 uM; conditions: read-out: Activity; method in brief: as §2
IGROV-1 = assay: Cytotoxicity against human IGROV1 cells assessed as cell growth at 10 uM; conditions: read-out: Activity; method in brief: as §2
OVCAR-4 = assay: Cytotoxicity against human OVCAR4 cells assessed as cell growth at 10 uM; conditions: read-out: Activity; method in brief: as §1
SR = assay: Cytotoxicity against human SR cells assessed as cell growth at 10 uM; conditions: read-out: Activity; method in brief: as §1
CCRF-CEM = assay: Cytotoxicity against human CCRF-CEM cells assessed as cell growth at 10 uM; conditions: read-out: Activity; method in brief: as §2
A498 = assay: Cytotoxicity against human A498 cells assessed as cell growth at 10 uM; conditions: read-out: Activity; method in brief: as §2
MCF7 = assay: Cytotoxicity against human MCF7 cells assessed as cell growth at 10 uM; conditions: read-out: Activity; method in brief: as §1
HCT-116 = assay: Cytotoxicity against human HCT116 cells assessed as cell growth at 10 uM; conditions: read-out: Activity; method in brief: as §2
M14 = assay: Cytotoxicity against human M14 cells assessed as cell growth at 10 uM; conditions: read-out: Activity; method in brief: as §1
SF-295 = assay: Cytotoxicity against human SF295 cells assessed as cell growth at 10 uM; conditions: read-out: Activity; method in brief: as §1
MDA-MB-468 = assay: Cytotoxicity against human MDA-MB-468 cells assessed as cell growth at 10 uM; conditions: read-out: Activity; method in brief: as §1
RXF 393 = assay: Cytotoxicity against human RXF393 cells assessed as cell growth at 10 uM; conditions: read-out: Activity; method in brief: as §1
[1] = Cytotoxicity against human […] cells assessed as cell growth at 10 uM; conditions: read-out: Activity; method in brief: as §1
OVCAR-3 = assay: Cytotoxicity against human OVCAR-3 cells assessed as cell growth at 10 uM; conditions: read-out: Activity; method in brief: as §1
HL-60(TB) = assay: Cytotoxicity against human HL-60(TB) cells assessed as cell growth at 10 uM; conditions: read-out: Activity
Method in brief: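 NCI 60-cell panel screen at a single concentration of 10 µM. Cells are grown in RPMI 1640 with 5% FBS and 2 mM L-glutamine and read by SRB protein staining at 515 nm. Percent growth is measured relative to time-zero and untreated controls; inhibition % is 100 minus growth %.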

OVCAR-8 = assay: Cytotoxicity against human OVCAR8 cells assessed as cell growth at 10 uM; conditions: read-out: Activity; method in brief: as §1
NCI/ADR-RES = assay: Cytotoxicity against human NCI/ADR-RES cells assessed as cell growth at 10 uM; conditions: read-out: Activity; method in brief: as §1
786-0 = assay: Cytotoxicity against human 786-0 cells assessed as cell growth at 10 uM; conditions: read-out: Activity; method in brief: as §2
SK-MEL-5 = assay: Cytotoxicity against human SK-MEL-5 cells assessed as cell growth at 10 uM; conditions: read-out: Activity; method in brief: as §1
NCI-H460 = assay: Cytotoxicity against human NCI-H460 cells assessed as cell growth at 10 uM; conditions: read-out: Activity; method in brief: as §1
DU-145 = assay: Cytotoxicity against human DU145 cells assessed as cell growth at 10 uM; conditions: read-out: Activity; method in brief: as §2
[2] = Growth inhibition of human NCI60 cells at 10 uM after 48 hrs by sulforhodamine B assay relative to control; conditions: NCI60, 48 h, read-out: GI
Method in brief: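 Single-dose NCI screen at 10 µM across the 60-line panel, 48 h exposure at 37 °C after a 24 h preincubation. Adherent cells were fixed with cold TCA and stained with 0.4% SRB, and absorbance was read at 515 nm. Inhibition % was taken as 100 minus growth %, and the mean across all lines was reported.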

SF-268 = assay: Cytotoxicity against human SF268 cells assessed as cell growth at 10 uM; conditions: read-out: Activity; method in brief: as §1
SW-620 = assay: Cytotoxicity against human SW620 cells assessed as cell growth at 10 uM; conditions: read-out: Activity; method in brief: as §1
ACHN = assay: Cytotoxicity against human ACHN cells assessed as cell growth at 10 uM; conditions: read-out: Activity; method in brief: as §2
CAKI-1 = assay: Cytotoxicity against human Caki1 cells assessed as cell growth at 10 uM; conditions: read-out: Activity; method in brief: as §2
NCI-H23 = assay: Cytotoxicity against human NCI-H23 cells assessed as cell growth at 10 uM; conditions: read-out: Activity; method in brief: as §1
SF-539 = assay: Cytotoxicity against human SF539 cells assessed as cell growth at 10 uM; conditions: read-out: Activity; method in brief: as §1
NCI-H322M = assay: Cytotoxicity against human NCI-H322M cells assessed as cell growth at 10 uM; conditions: read-out: Activity; method in brief: as §1
T47D = assay: Cytotoxicity against human T47D cells assessed as cell growth at 10 uM; conditions: read-out: Activity; method in brief: as §1
SK-OV-3 = assay: Cytotoxicity against human SKOV3 cells assessed as cell growth at 10 uM; conditions: read-out: Activity; method in brief: as §1
U-251 = assay: Cytotoxicity against human U251 cells assessed as cell growth at 10 uM; conditions: read-out: Activity; method in brief: as §1
EKVX = assay: Cytotoxicity against human EKVX cells assessed as cell growth at 10 uM; conditions: read-out: Activity; method in brief: as §2
COLO 205 = assay: Cytotoxicity against human COLO205 cells assessed as cell growth at 10 uM; conditions: read-out: Activity; method in brief: as §2
SNB-19 = assay: Cytotoxicity against human SNB19 cells assessed as cell growth at 10 uM; conditions: read-out: Activity; method in brief: as §1
Malme-3M = assay: Cytotoxicity against human MALME-3M cells assessed as cell growth at 10 uM; conditions: read-out: Activity; method in brief: as §1
TK-10 = assay: Cytotoxicity against human TK10 cells assessed as cell growth at 10 uM; conditions: read-out: Activity; method in brief: as §1
MDA-MB-435 = assay: Cytotoxicity against human MDA-MB-435 cells assessed as cell growth at 10 uM; conditions: read-out: Activity; method in brief: as §1
HOP-92 = assay: Cytotoxicity against human HOP92 cells assessed as cell growth at 10 uM; conditions: read-out: Activity; method in brief: as §2
MDA-MB-231 = assay: Cytotoxicity against human MDA-MB-231 cells assessed as cell growth at 10 uM; conditions: read-out: Activity; method in brief: as §1
SK-MEL-28 = assay: Cytotoxicity against human SK-MEL-28 cells assessed as cell growth at 10 uM; conditions: read-out: Activity; method in brief: as §1
[3] = Cytotoxicity against human Hs 578T cells assessed as cell growth at 10 uM; conditions: read-out: Activity; method in brief: as §2
UACC-62 = assay: Cytotoxicity against human UACC62 cells assessed as cell growth at 10 uM; conditions: read-out: Activity; method in brief: as §1
SNB-75 = assay: Cytotoxicity against human SNB75 cells assessed as cell growth at 10 uM; conditions: read-out: Activity; method in brief: as §1

`COc1cc(C)cc(-c2c(-c3ccnc(-c4cccc(NC(C)=O)c4)c3)cnn2CC#N)c1` gave a growth at 10 µM (LOX IMVI) of 97.5%, a growth at 10 µM (A549) of 86.7% and a growth at 10 µM (PC-3) of 85.8%. It also gave a growth at 10 µM (NCI-H226) of 93.1%, a growth at 10 µM (HOP-62) of 98.9% and a growth at 10 µM (UO-31) of 63.6%. The growth at 10 µM (HCC 2998) was 101%, the growth at 10 µM (HCT-15) was 94.5% and the growth at 10 µM (SN12C) was 83%. The growth at 10 µM (UACC-257) was 89.8%, the growth at 10 µM (K562) was 86.4% and the growth at 10 µM (HT-29) was 99.4%. For the same molecule, the growth at 10 µM (SK-MEL-2) was 92.1%, the growth at 10 µM (OVCAR-5) was 91.6% and the growth at 10 µM (KM12) was 109%. For the same molecule, the growth at 10 µM (NCI-H522) was 82.5%, the growth at 10 µM (MOLT-4) was 82.8% and the growth at 10 µM (BT-549) was 79.1%. For the same molecule, the growth at 10 µM (IGROV-1) was 98.4%, the growth at 10 µM (OVCAR-4) was 99.7% and the growth at 10 µM (SR) was 80.9%. It also gave a growth at 10 µM (CCRF-CEM) of 88.9%, a growth at 10 µM (A498) of 74.2% and a growth at 10 µM (MCF7) of 85%. It also gave a growth at 10 µM (HCT-116) of 96.4%, a growth at 10 µM (M14) of 96.3% and a growth at 10 µM (SF-295) of 102%. For the same molecule, the growth at 10 µM (MDA-MB-468) was 82.8%, the growth at 10 µM (RXF 393) was 81.5% and the growth at 10 µM [1] was 79.9%. For the same molecule, the growth at 10 µM (OVCAR-3) was 109%, the growth at 10 µM (HL-60(TB)) was 74.7% and the growth at 10 µM (OVCAR-8) was 88%. For the same molecule, the growth at 10 µM (NCI/ADR-RES) was 87.3%, the growth at 10 µM (786-0) was 84% and the growth at 10 µM (SK-MEL-5) was 86.9%. For the same molecule, the growth at 10 µM (NCI-H460) was 107%, the growth at 10 µM (DU-145) was 105% and the inhibition of growth at 10 µM [2] was 9.4%. It also gave a growth at 10 µM (SF-268) of 97.3%, a growth at 10 µM (SW-620) of 104% and a growth at 10 µM (ACHN) of 86%. For the same molecule, the growth at 10 µM (CAKI-1) was 77.3%, the growth at 10 µM (NCI-H23) was 95.3% and the growth at 10 µM (SF-539) was 84.5%. It also gave a growth at 10 µM (NCI-H322M) of 96.9%, a growth at 10 µM (T47D) of 79.3% and a growth at 10 µM (SK-OV-3) of 93.3%. It also gave a growth at 10 µM (U-251) of 94.3%, a growth at 10 µM (EKVX) of 100% and a growth at 10 µM (COLO 205) of 93.5%. For the same molecule, the growth at 10 µM (SNB-19) was 89.6%, the growth at 10 µM (Malme-3M) was 108% and the growth at 10 µM (TK-10) was 67.1%. It also gave a growth at 10 µM (MDA-MB-435) of 99.6%, a growth at 10 µM (HOP-92) of 79.6% and a growth at 10 µM (MDA-MB-231) of 86.5%. It also gave a growth at 10 µM (SK-MEL-28) of 104%, a growth at 10 µM [3] of 99% and a growth at 10 µM (UACC-62) of 81.6%. It also gave a growth at 10 µM (SNB-75) of 72.4%.
